Test results from ChEMBL document CHEMBL1255290, “Characterization of a novel human immunodeficiency virus type 1 protease inhibitor, A-790742” (Antimicrob Agents Chemother, 2008).

Columns and labels:
[1] = tested on: Human immunodeficiency virus 1; experiment: Antiviral activity against HIV1 isolate 9 infected in human MT4 cells obtained from protease inhibitor-resistant patient harboring protease L10I, I15I/V, K20R, L33F, E35D, M36I, N37D, R41K, K43I, M46I, I54V, I62V, L63P, A71T, I72T, V82A, I84V, L90M, I93L mutation derived from viral passages with Lopinavir assessed as reduction in viral cytopathogenicity treated 1 hr post infection measured 5 days …; type: functional
[2] = tested on: Human immunodeficiency virus 1; experiment: (§1) Antiviral activity against HIV1 RF infected in human MT4 cells derived from 10 viral passages with 160 nM A-790742 harboring protease A71V, V82G mutation assessed as reduction in viral cytopathogenicity treated 1 hr post infection measured 5 days post infection by MTT assay relative to wild type HIV1 RF; type: functional
Method in brief: (§2)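 Selection: MT-4 cells infected with parental pNL4-3 or RF (MOI 0.003, 2 h), then passaged under rising selecting drug whenever supernatant p24 (ELISA) exceeded 10 ng/ml. Passage viruses titred by TCID50 (Spearman-Karber). Assay: 10^6 MT-4 cells infected at MOI 0.003 for 1 h, washed, and seeded at 10^4 cells/well with eight serial dilutions, triplicate, 0.5% DMSO final. Day-5 MTT read-out; EC50 fold-change versus parental wild type.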

[3] = tested on: Human immunodeficiency virus 1; experiment: Antiviral activity against HIV1 isolate 8 infected in human MT4 cells obtained from protease inhibitor-resistant patient harboring protease L10I, I13V, L33F, E34Q, R41K, M46I, I54V, K55R, R57K, Q58E, I62V, L63P, A71V, I72I/T, G73S, V82A, I84V, L90M mutation derived from viral passages with Lopinavir assessed as reduction in viral cytopathogenicity treated 1 hr post infection measured 5 days post …; type: functional
[4] = tested on: Human immunodeficiency virus 1; experiment: Antiviral activity against HIV1 RF infected in human MT4 cells derived from 8 viral passages with 52 nM A-790742 harboring protease V75I mutation assessed as reduction in viral cytopathogenicity treated 1 hr post infection measured 5 days post infection by MTT assay relative to wild type HIV1 RF; type: functional
Method in brief: as §2

[5] = tested on: Human immunodeficiency virus 1; experiment: as §1, with “13” for “10”, “340” for “160”, “protease M46I, L63P,” for “protease”; type: functional
Method in brief: as §2

[6] = tested on: Human immunodeficiency virus 1; experiment: (§3) Antiviral activity against HIV1 P15 infected in human MT4 cells derived from viral passages with A-790742 harboring protease L33L/F, K45I, V82L, and I84V mutation assessed as reduction in viral cytopathogenicity treated 1 hr post infection measured 5 days post infection by MTT assay relative to wild type HIV1 pNL4-3; type: functional
Method in brief: (§4)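 For the assay, 10⁶ MT-4 cells were infected at MOI 0.003, washed after 1 h, and plated at 10⁴ cells/well with eight serial compound dilutions in triplicate (0.5% DMSO final). MTT cytopathic read-out at day 5; EC50 from dose-response fitting.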

[7] = tested on: Human immunodeficiency virus 1; experiment: as §3, with “pNL4-3” for “P15”, “from 9” for “from”, “with 80 nM” for “with”, “V82V/L” for “L33L/F, K45I, V82L,”; type: functional
Method in brief: as §2

[8] = tested on: Human immunodeficiency virus 1; experiment: Antiviral activity against HIV1 B26 infected in human MT4 cells harboring protease L33F, K45I, M46I, I50V, I54V, A71V, and V82F mutation derived from viral passages with Lopinavir assessed as reduction in viral cytopathogenicity treated 1 hr post infection measured 5 days post infection by MTT assay; type: functional, organism-based; conditions: Human immunodeficiency virus 1, B26, MT4
Method in brief: as §4

[9] = tested on: Human immunodeficiency virus 1; experiment: as §3, with “P21” for “P15”, “L23I, L33F,” for “L33L/F,”, “K45I, A71A/V, V77I,” for “K45I,”; type: functional
Method in brief: as §4

[10] = tested on: Human immunodeficiency virus 1; experiment: Antiviral activity against HIV1 isolate 2 infected in human MT4 cells obtained from protease inhibitor-resistant patient harboring protease L10I, I15V, G16E, K20R, E35D, M36I, R41K, I54A, R57K, Q61D, A71V, I72R, V82A, L89I, L90M, Q92K mutation derived from viral passages with Lopinavir assessed as reduction in viral cytopathogenicity treated 1 hr post infection measured 5 days post infection by …; type: functional
[11] = tested on: Human immunodeficiency virus 1; experiment: Antiviral activity against HIV1 isolate 13 infected in human MT4 cells obtained from protease inhibitor-resistant patient harboring protease L10I, K14R, L33F, E34Q, R41K, K45R, M46I, I50V, K55R, L63P, A71V, G73T, V77I, V82A, L90M, I93L mutation derived from viral passages with Lopinavir assessed as reduction in viral cytopathogenicity treated 1 hr post infection measured 5 days post infection by …; type: functional
[12] = tested on: Human immunodeficiency virus 1; experiment: Antiviral activity against HIV1 clone3 infected in HEK293 cells harboring A-790742-selected protease L33F, K45I, V82L, and I84V mutation assessed as reduction in viral replication by luciferase reporter gene assay relative to wild type HIV1 pNL4-3; type: functional
Method in brief: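 Single-cycle assay: HEK-293 cells were cotransfected with luciferase-reporter HIV-1 protease clones plus a VSV-G expression vector. After 4 h, cells were replated at 2 × 10⁴/well over serial inhibitor dilutions in triplicate. Pseudovirus collected at 48 h infected fresh HEK-293 (10⁴/well). Luciferase read 48 h later gave % inhibition versus untreated and EC50. Fold change against WT pNL4-3-Luc (clones 1-4) or RF-Luc (clone 5) is the mean of three experiments.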

[13] = tested on: Human immunodeficiency virus 1; experiment: Antiviral activity against HIV1 isolate 6 infected in human MT4 cells obtained from protease inhibitor-resistant patient harboring protease L10I, L24I, M46I, I54V, K55R, Q58E, L63P, I64V, A71V, V82A, T91A mutation derived from viral passages with Lopinavir assessed as reduction in viral cytopathogenicity treated 1 hr post infection measured 5 days post infection by MTT assay relative to wild type …; type: functional

## COC(=O)N[C@H](C(=O)N[C@H](Cc1ccc(-c2ccccn2)cc1)C[C@H](O)[C@H](Cc1ccccc1)NC(=O)[C@@H](N1CCN(Cc2cccc(C(C)(C)O)n2)C1=O)C(C)(C)C)C(C)(C)C
[1]
  Ratio EC50: 6
[2]
  Ratio EC50: 32
[3]
  Ratio EC50: 4
[4]
  Ratio EC50: 10.4
[5]
  Ratio EC50: 68
[6]
  Ratio EC50: 29
[7]
  Ratio EC50: 26.7
[8]
  EC50: 22 nM
[9]
  Ratio EC50: >2500
[10]
  Ratio EC50: 12
[11]
  Ratio EC50: 2
[12]
  Ratio EC50: 23
[13]
  Ratio EC50: 1
